# Bioassay records from PubChem.
# This is a sample that favours compounds with a hit; in the whole collection about 2.6% have one here.
# E-selectin induc: induces E-selectin expression in human endothelial cells | P16581 | HUVEC E-selectin immunofluorescence imaging; normalized: neutral wells 0, TNF-alpha wells 100 | activation, % at 7.58 µM | 0.37% of 260,000 active | AID 686992;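 active = mean E-selectin-positive cell signal at least 10% of the positive control, reached in at least 60% of replicates, without over 20% cell loss; inconclusive = no rule given, readout overlaps actives, possibly toxicity-flagged; inactive = the rest, including those meeting only one limit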
# Target sequence (P16581 whole entry, looked up): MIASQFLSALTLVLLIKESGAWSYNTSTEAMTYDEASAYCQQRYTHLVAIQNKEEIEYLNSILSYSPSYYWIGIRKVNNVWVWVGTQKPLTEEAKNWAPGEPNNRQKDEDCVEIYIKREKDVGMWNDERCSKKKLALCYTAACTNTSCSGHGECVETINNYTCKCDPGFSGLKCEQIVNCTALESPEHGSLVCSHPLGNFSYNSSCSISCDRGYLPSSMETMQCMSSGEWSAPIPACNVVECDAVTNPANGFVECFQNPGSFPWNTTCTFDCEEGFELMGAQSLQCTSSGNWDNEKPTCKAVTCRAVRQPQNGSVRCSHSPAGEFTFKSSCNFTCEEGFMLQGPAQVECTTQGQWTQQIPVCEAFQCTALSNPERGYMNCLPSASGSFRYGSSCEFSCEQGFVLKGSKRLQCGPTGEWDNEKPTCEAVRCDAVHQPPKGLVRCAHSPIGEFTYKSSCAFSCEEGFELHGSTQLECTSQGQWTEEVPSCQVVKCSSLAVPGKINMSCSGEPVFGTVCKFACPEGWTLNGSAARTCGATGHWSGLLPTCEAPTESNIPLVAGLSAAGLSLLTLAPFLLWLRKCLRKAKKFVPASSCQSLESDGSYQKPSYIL
#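 Test system – human umbilical vein endothelial cells (HUVEC), E-selectin induction · Input – 3,000 HUVEC seeded per well · Buffer or medium – EGM-2, gelatin · Compound dosing – single-point compound dose · Detection – immunofluorescence imaging · Measure – percent E-selectin-positive cells · Controls – TNF-alpha high, DMSO low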
# CFTR F508del cor: CFTR F508del correction in bronchial cells. 0.36% of 350,000 active. CFBE cells, YFP halide quenching; stimulated with forskolin plus potentiator P3; % fluorescence drop versus neutral controls. activity (quench increase), % at 7.58 µM;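 active = mean added fluorescence quench of at least 8% versus neutral control, with both replicates also reaching 8%; inconclusive = only one of the mean or replicate conditions met; inactive = mean below 8% and not both replicates reaching 8%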;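 also: cells transiently co-express mutant CFTR-F508del with the halide-sensitive YFP; corrector assay measuring rescue of mutant channel to the surface after 24 h compound exposure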
# miR122 inh: miR-122 inhibition in Huh7 cells | Huh7 miR-122 Renilla luciferase sensor, 48 h; neutral wells = 0, positive control = 100 | activation (reporter increase), % at 12.5 µM | 0.3% of 340,000 active;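 active = mean replicate activation score at least 90 and every replicate individually at or above 90; inconclusive = only one of the two criteria met; inactive = neither criterion met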;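 also: higher luciferase means less miR-122 activity so hits act as miR-122 inhibitors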
# ERAP1 inh: blocks human ERAP1 aminopeptidase activity; recombinant ERAP1, Leu-AMC fluorescence, 60 min; Q9NZ08; 0.15% of 340,000 active; AID 652197; inhibition, % at 10.7 µM;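 active = mean replicate inhibition of at least 30%, or all replicates individually reaching that 30% level; inactive = mean below 30% and not every replicate reaching it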;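 also: 0% = neutral control wells and 100% = L-leucinethiol positive control wells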
# DENV2 CPE rescue: inhibitors of DENV2 cytopathic effect. DENV2-infected cells, cytopathic effect rescue, plate reader. CPE inhibition, % at 9.99 µM. 1.7% of 350,000 active. AID 651640; in the data active = CPE inhibition above about 20%, passing the limit was not always enough; inconclusive = no clear call, values can overlap the other calls; tested in BHK-21 cells;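 also: 0% = median of neutral control wells and 100% = median of positive control wells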
# INS-1E GSIS act: GLuc luminescence reporter in INS-1E cells, primary screen for activators of glucose-dependent secretion of insulin | INS-1E GLuc reporter insulin secretion, 2-3 h | AID 743287 | 0.61% of 370,000 active | activation, % at 16.6 µM;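 active = lowest replicate activation of at least 40%, so every replicate reaches that level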;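 also: 0% = median of neutral control wells and 100% = median of IBMX positive control wells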
# An asterisk follows results filed as active; ? = inconclusive; . = not tested or not shown; ! = not active in a repeat; [ ] = another dose, or the depositor's remark.
SMILES,E-selectin induc,CFTR F508del cor,miR122 inh,ERAP1 inh,DENV2 CPE rescue,INS-1E GSIS act
Nc1c2ccccc2nc2ccccc12,0,20*,-22,61*,3,-6
c1nc(SSc2ncnc3nc[nH]c23)c2[nH]cnc2n1,.,2,-7,33*,-5,-3
O=S(=O)(NCc1csc(-c2cccs2)n1)c1ccc(Cl)cc1,52*,-1,17,.,2,8
CCc1ccc(-c2cc(C)no2)cc1S(=O)(=O)NCCc1ccc(OC)c(OC)c1,.,2,132*,-2,-1,-5
CCOC(=O)N1CCN(C(=O)CCS(=O)(=O)c2cc3c(cc2Cl)NC(=O)CO3)CC1,0,1,-6,.,24*,10
CCC(=O)N1CC[C@@H]2[C@H]1c1cc(-c3cccc(F)c3)ccc1N(C)[C@H]2CO,0,-1,9[16.7 µM],.,.,0
O=C(Nc1ccc([N+](=O)[O-])cc1)N1CCCCCC1,0,1,.,-2,0,-1
CNc1ncc(C(=O)C(C)(C)C)s1,.,.,-5,.,.,.
O=C(N=Nc1c(O)[nH]c2ccc([N+](=O)[O-])cc12)c1ccccc1[N+](=O)[O-],0,2,2,.,6,-10
O=[N+]([O-])/C(=C\Nc1ccccc1)S(=O)(=O)c1ccccc1,.,.,9,.,.,52*
Cc1cc(C)cc(NC(=O)C2CCCN2C(=O)Oc2ccccc2)c1 (stereo unspecified),.,.,5,.,.,.
COc1ccccc1S(=O)(=O)N[C@@H]1C=C[C@H](CC(=O)NCc2cc(F)cc(F)c2)O[C@H]1CO,0,1,1[16.7 µM],5,1,5
CN(Cc1ccccc1)N=Nc1ccccc1,.,-2,.,0,7,0
CCN1CCN(CCNC(=O)c2ccc3c(c2)N(Cc2ccc(F)cc2)C(=O)/C(=C/c2ccccc2)S3)CC1,.,-15,4,5,-16,102*
C[C@@H]1CN([C@@H](C)CO)C(=O)c2cc(NC(=O)C3CC3)ccc2O[C@@H]1CN(C)Cc1ccncc1,1,0,7[16.7 µM],0,1,14
CC(C)CC#Cc1ccc2c(c1)O[C@H](CN(C)Cc1cncnc1)[C@H](C)CN([C@H](C)CO)S2(=O)=O,0,0,15[16.7 µM],1,-3,-16
Brc1ccc(-c2noc(CCc3ccccc3)n2)o1,0,-2,1,-1,56*,2
C[C@@H]1CCCCO[C@@H](CN(C)C(=O)Nc2ccc(F)cc2)[C@H](C)CN([C@H](C)CO)C(=O)c2cc(NS(=O)(=O)c3cccs3)ccc2O1,0,2,-8[16.7 µM],2,-12,-25
CC(C)NC(=O)N(C)C[C@H]1Oc2ccc(NC(=O)CCC(F)(F)F)cc2CC(=O)N([C@H](C)CO)C[C@@H]1C,43*,-1,-4[16.7 µM],0,-14,11
COc1ccc(S(=O)(=O)N(C)C[C@H]2Oc3ccc(NC(=O)Nc4ccc(C(F)(F)F)cc4)cc3C(=O)N([C@H](C)CO)C[C@H]2C)cc1,1,-1,136*[16.7 µM],-1,9,-1
C[C@@H]1CCCCO[C@H](CN(C)Cc2ccc(C(=O)O)cc2)[C@H](C)CN([C@@H](C)CO)C(=O)c2cc(NC(=O)Nc3ccc(C(F)(F)F)cc3)ccc2O1,0,-2,0,-139,41*!,-8
O=C(Cc1cccc(C(F)(F)F)c1)Nc1cccc(S(=O)(=O)N2CCCC2)c1,0,1,.,1,-2,-44
C[C@@H]1CN([C@H](C)CO)C(=O)c2cc(NC(=O)Nc3ccc(F)cc3)ccc2O[C@@H](C)CCCCO[C@@H]1CN(C)C(=O)c1ccccc1,0,2,1[16.7 µM],-4,4,-12
CC(C)NC(=O)N(C)C[C@@H]1Oc2c(NC(=O)CCCCCC(=O)Nc3ccccc3N)cccc2C(=O)N([C@@H](C)CO)C[C@H]1C,-14,0,.,0,25*,12
COCC#Cc1ccc([C@@H]2[C@@H](CO)N3CCCCN(Cc4cccnc4)C[C@H]23)cc1,0,0,-3[16.7 µM],.,.,3
SMILES,E-selectin induc,CFTR F508del cor,miR122 inh,ERAP1 inh,DENV2 CPE rescue,INS-1E GSIS act
Cc1cccc(S(=O)(=O)N2C[C@H](O)COC[C@@H]3O[C@@H](CC(=O)NCCCN4CCOCC4)CC[C@H]32)c1,0,-5,1[16.7 µM],-1,-17,8
c1ccc(-c2csc3nnc(SCc4ccc5c(c4)OCO5)n23)cc1,0,2,8,0,12,29
Cc1cc(/C=C2/SC(=O)N(CC(=O)N3CCOCC3)C2=O)c(C)n1-c1ccccc1F,-1,-1,.,-7,10,52*
C[C@@H]1CN([C@@H](C)CO)C(=O)c2cc(NC(=O)Nc3cccc4ccccc34)ccc2O[C@@H](C)CCCCO[C@@H]1CN(C)S(=O)(=O)c1ccc(F)cc1,0,1,-7[16.7 µM],-1,21*,24
O=C(CSc1nnc(-c2cccnc2)s1)Nc1ccnc2ccccc12,.,.,.,.,.,-30
C[C@H]1CN([C@@H](C)CO)C(=O)c2cccc(NS(=O)(=O)c3ccccc3)c2O[C@@H]1CN(C)Cc1ccc(Cl)c(Cl)c1,.,0,19[16.7 µM],3,85*,-24
Cc1ccc(NC(=S)c2ccc(N(C)C)cc2)cc1,0,.,7,.,.,-33
CCOc1ccc(CN2C(=O)c3ccccc3C2=O)cc1C(=O)NC1CC(C)(C)NC(C)(C)C1,1,-1,-11,49*,1,23
C[C@H](O)[C@@H]1CN2CCc3c([nH]c4ccccc34)[C@@H]2C[C@@H]1N(C)C(=O)Nc1ccc(Br)cc1,0,3,-6,1,9,-16
COC(=O)C1=C(C)N(Cc2ccco2)C(=O)N[C@@H]1c1ccco1,0,3,-2,-4,60*,-7
CC(=O)c1cccc(NC(=O)c2ccc(NC(=O)CCS(=O)(=O)c3cccs3)cc2)c1,.,-1,4,-5,28*,8
C=CCOc1ccc(CNCc2cccnc2)cc1OCC,.,.,2,-2,22*,.
